# hERG rescue – shields human hERG channel from block by proarrhythmic agents. activation (rescue from dofetilide block), less the hit threshold, % at 10 µM. Q12809. CHO-hERG, FluxOR thallium flux, dofetilide IC70 present. 310,000 tested, 0.51% active;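 active = activation above the mean of controls blocked by dofetilide plus 5 SD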;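 note: thallium influx through hERG after potassium depolarization seen as dye fluorescence rise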
# KCNQ1 inh – inhibitors of human KCNQ1 potassium channel; P51787; CHO-K1 KCNQ1, FluxOR thallium flux fluorescence; active compounds read high; B-score at 10 µM; 310,000 tested, 1.3% active;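 active = compounds whose thallium flux B-score, printed positive for inhibition, exceeds three library SD while starting fluorescence stays within three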;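 note: channel opened by potassium depolarization with thallium stimulus after 20 min compound exposure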
# KCNK3 block – human KCNK3 channel inhibition, primary screen; CHO-KCNK3 thallium flux, FluxOR fluorescence; active compounds read low; AID 602410; 340,000 tested, 0.84% active; B-score at 10 µM; O14649;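 active = B-score under library mean minus 4 SD, starting fluorescence ratio at most library mean plus 5 SD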;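 note: more negative B-score means stronger inhibition of thallium flux through KCNK3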
# KCNQ1 act – potentiators or activators of human KCNQ1 potassium channel. P51787. CHO-K1 KCNQ1, thallium flux FluxOR fluorescence; active compounds read high. B-score at 10 µM. 310,000 tested, 0.35% active. AID 2648;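 active = fluorescence ratio B-score, a plate-corrected score, at least three library SD, with initial intensity B-score within 5 SD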
#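 System: Stable KCNQ1 CHO-K1 line | Incubation: 90 min dye loading and 20 min compound exposure, both at room temperature | Measure: Ratio B score | Medium: Assay buffer for compound exposure, DMSO matched across wells | Compound dosing: Single-concentration screen | Probe or stimulus: K+/Tl+ depolarizing stimulus | Measured by: Kinetic FluxOR fluorescence, 10 s baseline plus 110 s post-stimulus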
# KCNK9 block – human KCNK9 channel inhibition; AID 488922; 310,000 tested, 1.2% active; HEK293 KCNK9, FluxOR thallium flux fluorescence; active compounds read low; B-score at 10 µM;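 active = ratio B-score over 3 SD below the library mean, with starting fluorescence within 5 SD of its mean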;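 note: negative B-score means less thallium flux so channel inhibition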
# KCNK9 block conf – human KCNK9 inhibitor confirmation; shares compounds with KCNK9 block; HEK293 KCNK9 cells, FluxOR thallium flux fluorescence; inhibition, % at 10 µM; 4,900 tested, 43% active; AID 492992;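 active = thallium signal inhibited by more than 5 SD of the compound-free buffer control wells, on both duplicate plates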;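 note: 0% = assay buffer control wells without compound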
# Kir21 sel – mouse Kir2.1 off-target activity of KCNK9 modulators. shares compounds with KCNK9 block. AID 492993. inhibition, % at 10 µM. Kir2.1 cells, FluxOR thallium flux fluorescence. 4,900 tested, 4% active;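 active = thallium signal drop more than 5 SD beyond the mean of the no-compound control wells, seen in both duplicate plates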;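 note: signal is fluorescence rise after thallium addition divided by baseline fluorescence; plate controls were assay buffer only for no effect and full block by chlorpromazine control for full effect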
# Target sequence (P35561 whole entry, looked up): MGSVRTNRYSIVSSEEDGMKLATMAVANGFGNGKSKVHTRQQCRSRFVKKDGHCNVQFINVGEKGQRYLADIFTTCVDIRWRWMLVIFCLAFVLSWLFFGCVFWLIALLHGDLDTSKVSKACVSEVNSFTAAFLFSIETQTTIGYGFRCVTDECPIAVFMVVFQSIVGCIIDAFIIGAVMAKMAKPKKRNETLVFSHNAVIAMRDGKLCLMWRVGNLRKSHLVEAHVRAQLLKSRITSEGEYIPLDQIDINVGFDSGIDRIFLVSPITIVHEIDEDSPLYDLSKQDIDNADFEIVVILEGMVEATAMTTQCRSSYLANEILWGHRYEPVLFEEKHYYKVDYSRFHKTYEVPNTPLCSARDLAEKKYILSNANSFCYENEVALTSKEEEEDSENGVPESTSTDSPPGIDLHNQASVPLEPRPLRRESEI
# KCNK9 uninduced – second counter-screen for KCNK9 modulators: effect in non-induced cells; shares compounds with KCNK9 block; non-induced KCNK9-HEK293, FluxOR thallium flux; inhibition, % at 10 µM; 4,900 tested, 40% active; AID 492997;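 active = thallium signal drop beyond 5 SD of the untreated control mean, on both duplicate plates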;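 note: plate controls were buffer only IC0 wells for no effect and SID17386958 at its maximal inhibitory level for full effect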
# KCNK3 inh conf – confirmation of human KCNK3 two-pore domain potassium channel inhibitors | shares compounds with KCNK3 block | CHO-KCNK3 thallium flux, FluxOR fluorescence; 0% buffer, 100% carvedilol maximal block | ratio percent of control, % at 10 µM | 2,400 tested, 99% active | AID 651638;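 active = ratio percent of control, averaged over triplicates, above buffer control mean plus 5 SD, cut at about 64% in these data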;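 note: ratio is the fluorescence rise from min to max over baseline after thallium stimulus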
# KCNK3 noninduced – activity in cells without induced KCNK3 expression. non-induced KCNK3 parental cells, FluxOR thallium flux; active compounds read low. AID 651747. thallium flux ratio (lower = more inhibition) at 10 µM. 2,400 tested, 40% active. shares compounds with KCNK3 block;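 active = thallium flux ratio, averaged over three wells, more than 5 SD below the buffer control mean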;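 note: host cells are CHO cells without KCNK3 induction; ratio is peak minus trough fluorescence over baseline then normalized to buffer controls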
# * marks the source's active call; other numbers are inactive results; i = inactive; / = no result shown. Most compounds without a hit are left out; they make up all but 3.1% or so of the library.
SMILES,hERG rescue,KCNQ1 inh,KCNK3 block,KCNQ1 act,KCNK9 block,KCNK9 block conf,Kir21 sel,KCNK9 uninduced,KCNK3 inh conf,KCNK3 noninduced
CCOC(=O)c1ccc(Oc2nc(SC)nc(N(C)C)n2)cc1,-3,i,-9.8*,i,-8.8*,48%*,i,42%*,103*,i
O=C(NCc1ccc2c(c1)OCO2)c1ccc(-c2ccc(Cl)cc2)o1,-6,i,-8.9*,i,-8.6*,27%*,i,26%*,140*,0.12*
CNc1cc(CSC)nc(SCc2ccc(Cl)cc2Cl)n1,-4,i,-9.2*,i,-12*,56%*,i,50%*,142*,0.15*
CC(C)N(Cc1nc(-c2ccc(Cl)cc2)no1)C(=O)CCC1CCCC1,-20,i,-11*,i,-14*,66%*,i,42%*,118*,i
COc1cccc(-c2cc(C(=O)Nc3ccccc3)c3ccccc3n2)c1,-10,i,i,i,i,/,/,/,/,/
Fc1ccc(N2CCN(C(c3cccs3)c3nnnn3CCc3ccccc3)CC2)cc1 (stereo not drawn),-5,i,-12*,i,-13*,68%*,i,32%*,126*,0.15*
CCc1ccc(/C=C\C(=O)N2CCCC2)cc1,-6,i,i,i,i,/,/,/,/,/
O=C(Nc1ccccc1)C1=C(O)CC(c2ccco2)CC1=Nc1ccccc1 (stereo not drawn),-7,i,i,i,-12*,27%*,i,36%*,115*,0.16*
CSCc1cc(N(C)C)nc(SCc2ccc(Cl)c(Cl)c2)n1,0,i,i,i,-10*,72%*,i,58%*,104*,0.15*
Cc1cc(C)c2nc(C)cc(N/N=C/c3ccc(O)cc3)c2c1,-36,10*,-12*,i,-15*,72%*,36%*,i,135*,0.12*
CCOC(=O)c1ccc(NC(=O)c2cccc3c2C(=O)N(CC2CCCO2)C3)cc1 (stereo not drawn),-20,i,-9.3*,i,-8.6*,64%*,i,i,131*,0.13*
COc1cccc(NC(=O)C(Cc2ccccc2)n2cccc2)c1 (stereo not drawn),-14,i,i,i,i,/,/,/,/,/
CCOC(=O)CN(C(=O)COc1nc(-c2ccccc2)cc(C)c1C#N)c1ccc(C)cc1,-10,i,i,i,i,i,i,i,/,/
COc1ccccc1NC(=O)c1ccc2c(c1)CCN2S(C)(=O)=O,-5,i,i,i,i,/,/,/,/,/
CN1CCN(C(=O)CCN2C(=O)/C(=C/c3cccc(Br)c3)SC2=S)CC1,-12,i,i,i,i,/,/,/,/,/
Cc1ccccc1NS(=O)(=O)c1cc(C(=O)N2CCc3ccccc3C2)ccc1C,-7,i,i,i,i,/,/,/,/,/
COc1ccccc1/C=C/C=N/n1c(-c2ccc(Cl)cc2)n[nH]c1=S,-6,i,i,i,i,i,i,i,/,/
COc1cc(NS(=O)(=O)c2ccc(N/C=C(\C#N)c3nc4cc(Cl)ccc4o3)cc2)nc(OC)n1,-8,i,i,i,i,i,i,i,/,/
O=C(CSCC(=O)N1CCCc2ccccc21)Nc1nc(-c2ccccc2)cs1,-19,i,-12*,i,-17*,23%*,i,i,119*,0.14*
CCOC(=O)CN(C(=O)COc1nc(-c2ccccc2)cc(C)c1C#N)c1ccccc1,-10,i,i,i,i,/,/,/,/,/
CCn1nc(C(=O)Nc2cccc3ccccc23)c(Cl)c1Cl,-17,i,i,i,-10*,49%*,i,36%*,126*,0.16*
Nc1nc(-c2cccnc2)nc(N2CCCCC2)n1,-10,i,i,i,i,/,/,/,/,/
